ChEMBL document CHEMBL4152242, “Synthesis and biological activity of novel tert-butyl and tert-pentylphenoxyalkyl piperazine derivatives as histamine H3R ligands” (Eur J Med Chem, 2018)
Active and inactive are the calls of the source. The rule behind the calls is not given here.

Tests used:
Histamine H3 receptor = Histamine H3 receptor (Homo sapiens, UniProt Q9Y5N1); assay: Displacement of [3H]Nalpha-methylhistamine from recombinant human H3 receptor expressed in HEK293 cells after 90 mins by liquid scintillation counting method; assay type: cell-based
Outline: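 Thawed, homogenized membranes from HEK-293 cells stably expressing full-length human H3R, incubated 90 min at RT with shaking with 2 nM [3H]Nα-methylhistamine (KD 3.08 nM) and 5–11 concentrations (0.01 nM–10 µM). Nonspecific binding with pitolisant 10 µM. GF/B filtration (0.3% PEI), ice-cold water washes, scintillation counting. Ki by Cheng-Prusoff; mean (95% CI), ≥3 experiments in at least duplicate.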

Mus musculus [1] = assay: Anticonvulsant activity in maximal electroshock induced seizure TO mouse model assessed as suppression of tonic hind limb extension at 10 mg/kg, ip pretreated for 30 to 45 mins followed by maximal electroshock induction; assay type: functional, organism-based
[2] = (§1) Antagonist activity at muscarinic receptor in guinea pig ileum assessed as carbachol-induced ileum contraction measured after 15 mins; settings: Cavia porcellus, 0.25 h; read-out: pA2 (converted)
Outline: (§2)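 Male guinea-pig ileum (300-400 g), 2 cm segments in Krebs solution at 37°C, pH 7.4, O2/CO2 19:1, 0.5 g resting tension, 60 min equilibration. Cumulative agonist curves were run with histamine (10 nM–10 µM; H1) or carbachol (3 nM–3 µM; muscarinic), then repeated after 15 min with one antagonist concentration per tissue. Responses were taken as % of first-curve Emax, with pA2 from Schild analysis or pKB from the concentration ratio.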

[3] = target: Histamine H1 receptor (Cavia porcellus) (UniProt P31389); assay: Agonist activity at H1 receptor in guinea pig ileum assessed as induction of ileum contraction measured after 15 mins
Cavia porcellus [4] = species: Cavia porcellus; assay: Agonist activity at muscarinic receptor in guinea pig ileum assessed as induction of ileum contraction measured after 15 mins
[5] = target: Histamine H1 receptor (Cavia porcellus) (UniProt P31389); assay: Antagonist activity at H1 receptor in guinea pig ileum assessed as inhibition of histamine-induced ileum contraction measured after 15 mins; outline: as §2
Cavia porcellus [6] = species: Cavia porcellus; assay: as §1; outline: as §2
[7] = target: Histamine H1 receptor (Cavia porcellus) (UniProt P31389); assay: Competitive antagonist activity at H1 receptor in guinea pig ileum assessed as inhibition of histamine-induced ileum contraction measured after 15 mins
Outline: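 Ileum from male guinea pigs cut into 2 cm segments in Krebs at 37°C, pH 7.4, O2/CO2 19:1, 0.5 g resting tension, equilibrated 60 min. Cumulative histamine curve (10 nM–10 µM), then 15 min with one antagonist concentration per tissue and a repeat curve. Responses are % of first-curve max. pA2 comes from Schild analysis if slope ≈1, otherwise pKB from concentration ratio; 4–8 repeats.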

Rattus norvegicus [8] = assay: Reversal of RAMH-induced dipsogenia in ip dosed Krf:(WI) WU rat assessed as inhibition of drinking response pretreated for 30 mins followed by RAMH stimulation for 20 mins measured for 30 mins; assay type: functional
Outline: (§3)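 Male Wistar Krf:(WI) WU rats (<250 g), 6–8 per group. Compound, pitolisant or vehicle (1% Tween 80) given i.p. 30 min before RAMH 10 mg/kg i.p. Water intake measured for 30 min, starting 20 min after RAMH. Inhibition = 100 − (individual intake / RAMH-group intake) × 100. ED50 by log-probit with 95% CL; one-way ANOVA with Dunnett.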

Mus musculus [9] = assay: Reversal of scopolamine-induced memory deficit in Albino Swiss CD-1 mouse assessed as increase in step through latency time at 2.5 to 30 mg/kg, ip treated for 1 hr prior to testing followed by scopolamine challenge measured after 30 mins by passive avoidance test; assay type: functional, organism-based
Mus musculus [10] = assay: Reversal of scopolamine-induced memory deficit in Albino Swiss CD-1 mouse assessed as increase in step through latency time at 2.5 to 30 mg/kg, ip treated for 1 hr before training followed by scopolamine challenge 30 mins before training measured 24 hrs after training trial by passive avoidance test; assay type: functional, organism-based
Mus musculus [11] = assay: Anticonvulsant activity in ip dosed maximal electroshock induced seizure TO mouse model assessed as suppression of tonic hind limb extension pretreated for 30 to 45 mins followed by maximal electroshock induction; assay type: functional, organism-based
[12] = Drug metabolism in human liver microsomes after 2 hrs by UPLC analysis; assay type: ADME, microsome; settings: read-out: Drug metabolism
Outline: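 Incubation with human liver microsomes for 120 min; reaction mixture analysed by UPLC-MS, with MS fragmentation used to identify metabolites. In silico site-of-metabolism prediction run alongside.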

Mus musculus [13] = assay: Toxicity in TO mouse model assessed as mortality at 10 mg/kg, ip; assay type: organism-based; settings: in vivo
Rattus norvegicus [14] = assay: Reversal of RAMH-induced dipsogenia in Krf:(WI) WU rat assessed as inhibition of drinking response at 1.25 mg/kg, ip pretreated for 30 mins followed by RAMH stimulation for 20 mins measured for 30 mins relative to control; assay type: functional; outline: as §3
Histamine H4 receptor = Histamine H4 receptor (Homo sapiens, UniProt Q9H3N8); assay: Inhibition of human H4 receptor

Chain of Histamine H3 receptor (Q9Y5N1 whole entry): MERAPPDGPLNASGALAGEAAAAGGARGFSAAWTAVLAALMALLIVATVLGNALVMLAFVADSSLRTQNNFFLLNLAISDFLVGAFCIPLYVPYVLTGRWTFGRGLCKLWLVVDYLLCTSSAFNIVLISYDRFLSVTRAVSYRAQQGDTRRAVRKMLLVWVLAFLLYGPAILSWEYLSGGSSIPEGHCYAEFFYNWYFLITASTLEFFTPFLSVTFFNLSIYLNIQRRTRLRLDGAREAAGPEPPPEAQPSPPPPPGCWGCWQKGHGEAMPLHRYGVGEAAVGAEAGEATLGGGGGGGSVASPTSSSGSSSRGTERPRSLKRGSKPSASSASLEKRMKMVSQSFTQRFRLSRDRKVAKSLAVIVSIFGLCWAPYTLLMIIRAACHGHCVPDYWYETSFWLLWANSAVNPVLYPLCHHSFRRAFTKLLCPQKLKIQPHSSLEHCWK
Chain of Histamine H1 receptor (Cavia porcellus) (P31389 whole entry): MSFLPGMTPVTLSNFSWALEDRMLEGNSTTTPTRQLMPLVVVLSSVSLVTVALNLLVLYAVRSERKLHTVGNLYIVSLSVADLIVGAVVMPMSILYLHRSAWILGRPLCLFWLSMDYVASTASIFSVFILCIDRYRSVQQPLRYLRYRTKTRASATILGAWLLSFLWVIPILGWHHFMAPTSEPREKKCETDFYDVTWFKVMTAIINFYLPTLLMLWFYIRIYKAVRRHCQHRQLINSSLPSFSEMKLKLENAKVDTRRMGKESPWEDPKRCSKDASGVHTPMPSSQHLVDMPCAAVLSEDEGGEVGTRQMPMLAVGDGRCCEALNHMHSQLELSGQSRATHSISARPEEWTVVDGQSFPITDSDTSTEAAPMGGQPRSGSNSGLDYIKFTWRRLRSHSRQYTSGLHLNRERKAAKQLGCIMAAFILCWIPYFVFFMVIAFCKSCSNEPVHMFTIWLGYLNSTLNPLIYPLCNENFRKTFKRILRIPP

Compound | Ki (Histamine H3 receptor) | further results
CCC(C)(C)c1ccc(OCCCN2CCN(c3ncccn3)CC2)cc1 | 5.41 µM | –
CCC(C)(C)c1ccc(OCCCN2CCN(c3cnccn3)CC2)cc1 | 6.21 µM | –
CCC(C)(C)c1ccc(OCCCN2CCN(c3ccccn3)CC2)cc1 | 5.2 µM | –
CN1[C@@H]2CC[C@H]1C[C@@H](OC(=O)C(CO)c1ccccc1)C2 (stereo not given in full) [ATROPINE] | – | Kb [2]: 0.00104 µM
CCC(C)(C)c1ccc(OCCCCN2CCN(C(=O)C3CCCO3)CC2)cc1 (stereo not given) | > 10 µM | –
CCC(C)(C)c1ccc(OCCCCN2CCN(c3cccnc3)CC2)cc1 | > 10 µM | –
CC(C)(C)c1ccc(OCCCN2CCN(c3ncccn3)CC2)cc1 | 3.83 µM | –
CC(C)(C)c1ccc(OCCCN2CCN(C(=O)C3CCCO3)CC2)cc1 (stereo not given) | > 10 µM | –
CC(C)(C)c1ccc(OCCCN2CCN(c3cnccn3)CC2)cc1 | 8.74 µM | –
CC(C)(C)c1ccc(OCCCN2CCN(c3cccnc3)CC2)cc1 | 8.16 µM | –
CC(C)(C)c1ccc(OCCCCN2CCN(c3cnccn3)CC2)cc1 | 5.48 µM | –
CC(C)(C)c1ccc(OCCCN2CCN(c3ccccn3)CC2)cc1 | > 10 µM | –
CC(C)(C)c1ccc(OCCCCN2CCN(c3ccncc3)CC2)cc1 | 0.0378 µM | Activity [3]: inactive; Activity (Cavia porcellus [4]): inactive; inhibition [5]: Dose-dependent effect; inhibition (Cavia porcellus [6]): Dose-dependent effect; pKb (Cavia porcellus [6]): 6.39; pKb [7]: 6.15; ED50 (Rattus norvegicus [8]): 10.7 mg/kg; inhibition (Rattus norvegicus [8]): Dose-dependent effect; Activity (Mus musculus [9]): inactive; Activity (Mus musculus [10]): Active; Activity (Mus musculus [11]): Dose-dependent effect; metabolised at 2 h [12]: 30%
CC(C)(C)c1ccc(OCCCCN2CCN(C(=O)C3CCCO3)CC2)cc1 (stereo not given) | > 10 µM | –
O=C1NC(=O)C(c2ccccc2)(c2ccccc2)N1 [PHENYTOIN] | – | Activity (Mus musculus [1]): Active; Activity (Mus musculus [13]): Non-Toxic
Clc1ccc(CCCOCCCN2CCCCC2)cc1 [PITOLISANT] | – | inhibition in vivo at 1.25 mg/kg (Rattus norvegicus [14]): 87.4%; Ki (Histamine H4 receptor): > 100 µM
CCC(C)(C)c1ccc(OCCCN2CCN(C(=O)C3CCCO3)CC2)cc1 (stereo not given) | > 10 µM | –
CCC(C)(C)c1ccc(OCCCN2CCN(c3cccnc3)CC2)cc1 | 3.65 µM | –

Further lines, with some results ahead:

Ki (Histamine H3 receptor) | Compound | further results
0.016 µM | CC(C)(C)c1ccc(OCCCN2CCN(c3ccncc3)CC2)cc1 | Activity (Mus musculus [1]): Active
3.42 µM | CC(C)(C)c1ccc(OCCCCN2CCN(c3cccnc3)CC2)cc1 | –
0.12 µM | CCC(C)(C)c1ccc(OCCCCN2CCN(c3ccncc3)CC2)cc1 | Activity (Mus musculus [1]): Active
2.96 µM | CC(C)(C)c1ccc(OCCCCN2CCN(c3ccccn3)CC2)cc1 | –
0.683 µM | CCC(C)(C)c1ccc(OCCCCN2CCN(c3cnccn3)CC2)cc1 | –
2.26 µM | CCC(C)(C)c1ccc(OCCCCN2CCN(c3ncccn3)CC2)cc1 | –
0.883 µM | CC(C)(C)c1ccc(OCCCCN2CCN(c3ncccn3)CC2)cc1 | –
0.482 µM | CCC(C)(C)c1ccc(OCCCCN2CCN(c3ccccn3)CC2)cc1 | –
0.0306 µM | CCC(C)(C)c1ccc(OCCCN2CCN(c3ccncc3)CC2)cc1 | Activity (Mus musculus [1]): Active
0.022 µM | CC(C)(C)c1ccc(OCCCN2CCCCC2)cc1 | –
